RGS4 pot – RGS4 potentiation or activation. HEK293 M3R/inducible RGS4, carbachol calcium flux Fluo4; stronger effect = lower value. B-score at 10 µM. hit rate 0.92% among 310,000;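 active means B-score of the integrated calcium signal more than 4 SD below the library mean, with starting fluorescence not abnormally high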;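 further: negative B-score means reduced calcium response which marks RGS4 activation or potentiation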
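Detection: kinetic calcium fluorescence imaging with Fluo4-AM dye, 2 µM / Material: HEK293 cells with stable M3R and inducible RGS4 / Schedule: recording 10 s baseline at 1 Hz, 100 s post-agonist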
RGS4 inh – inhibitors of human RGS4 | P49798 | HEK293 M3R/RGS4 inducible, Fluo-4 calcium flux; stronger effect = higher value; triggered by carbachol at its EC20 | B-score at 10 µM | hit rate 0.45% among 310,000 | AID 463165;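 active means B-score, a plate-corrected calcium signal, over three deviations above library mean, with baseline fluorescence within five deviations of library mean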;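 further: RGS4 expression induced by doxycycline in cells with stable M3 receptor; B-score is computed from the integrated fluorescence ratio over baseline after carbachol; higher B-score means a larger calcium signal and so more RGS4 inhibition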
Target sequence (P49798 whole entry, looked up): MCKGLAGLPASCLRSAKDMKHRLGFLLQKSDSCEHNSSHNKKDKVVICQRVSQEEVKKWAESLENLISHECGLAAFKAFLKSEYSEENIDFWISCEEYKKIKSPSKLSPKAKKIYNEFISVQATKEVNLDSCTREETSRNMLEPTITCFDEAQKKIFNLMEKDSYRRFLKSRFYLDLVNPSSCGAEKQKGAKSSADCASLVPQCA
MrgX1 antag – blocks BAM8-22 activation of human MrgX1 receptor; Q96LB2; MRGX1-HEK293 calcium flux, Fluo-4, BAM8-22 antagonism; stronger effect = lower value; B-score at 10 µM; hit rate 1.3% among 310,000; AID 588676;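 active means calcium-response B-score plate-corrected more than 3 library SD below zero, starting fluorescence within 5 deviations, no agonist response on first addition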;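 further: peak minus trough fluorescence over baseline after final BAM8-22 challenge near maximal dose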
Target sequence (Q96LB2 whole entry, looked up): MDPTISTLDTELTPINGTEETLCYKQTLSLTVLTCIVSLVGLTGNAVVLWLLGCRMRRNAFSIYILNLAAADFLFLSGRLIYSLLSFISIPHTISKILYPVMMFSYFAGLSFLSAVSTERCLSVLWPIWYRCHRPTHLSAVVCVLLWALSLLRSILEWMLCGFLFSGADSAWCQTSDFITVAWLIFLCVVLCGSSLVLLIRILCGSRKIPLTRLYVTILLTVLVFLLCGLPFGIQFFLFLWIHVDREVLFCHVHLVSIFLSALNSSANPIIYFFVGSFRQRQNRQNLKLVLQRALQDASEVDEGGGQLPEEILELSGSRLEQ
MrgX1 allo act – allosterically activates human MrgX1 receptor signaling; B-score at 10 µM; Q96LB2; MrgX1-HEK293, Fluo-4 calcium flux, FDSS; stronger effect = higher value; hit rate 0.63% among 310,000;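 active means plate-corrected calcium response at least 3 library SD above typical, normal starting fluorescence, not activating the receptor alone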;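 further: compound read alongside a low EC10 to EC30 dose of BAM8-22 agonist; peak minus trough fluorescence over baseline measured at the second addition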
MrgX1 ag – agonists of human MrgX1 receptor. Q96LB2. MrgX1-HEK293 cells, Fluo-4 calcium fluorescence, agonist mode; stronger effect = higher value. B-score at 10 µM. hit rate 0.44% among 310,000;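 active means calcium response B-score plate-corrected fluorescence ratio at least 3 library SD, with starting fluorescence B-score inside 5 SD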
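Test system: HEK293 cells stably expressing human MrgX1 receptor; amount: 15,000 cells per well; doses: compound delivered in addition one of three; times: overnight plating before 1 h dye loading; detection: Fluo-4 NW calcium-flux fluorescence, kinetic read; read-out basis: B-scored fluorescence response ratio; controls: positive and negative controls per plate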
MrgX1 antag conf – confirmation of human MrgX1 receptor antagonists; shares compounds with MrgX1 antag; MrgX1-HEK293, BAM8-22 calcium flux, Fluo-4; stronger effect = lower value; remaining BAM8-22 calcium response % of control (stronger effect = lower value), % at 10 µM; hit rate 19% among 2,300;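 active means remaining agonist calcium response no higher than 100% minus 3 SD of agonist-only control wells, with starting fluorescence near control levels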;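 further: agonist BAM8-22 given at a near maximal EC90 to ECmax level; peak minus minimum fluorescence divided by baseline after agonist addition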
HEK293 Ca flux – counter-screen for MrgX1 antagonists: effect in parental HEK293 cells | shares compounds with MrgX1 antag | Fluo-4 calcium fluorescence, FDSS | fluorescence ratio F(max-min)/F0 at 10 µM | hit rate 2% among 4,000;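 active means duplicate-averaged calcium fluorescence ratio at least three times the standard deviation of buffer wells, a nonspecific response in parental cells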
HEK293 Ca counter – MrgX1 allosteric activator counter-screen hit in parental HEK293 cells. parental HEK293 calcium flux, Fluo-4 fluorescence ratio; stronger effect = higher value. shares compounds with MrgX1 antag. fluorescence ratio F(max-min)/F0 at 10 µM. hit rate 0.4% among 4,000. AID 624114;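 active means calcium fluorescence ratio, averaged over duplicates, at least 3 SD of the buffer-well ratio, meaning a nonspecific response in receptor-free cells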;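 further: untransfected parental HEK293 lacking MrgX1 used as counterscreen for MrgX1 allosteric activators; fluorescence change taken during the second addition on a kinetic imager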
HEK293 Ca cntr2 – MrgX1 activator counter-screen hit in parental HEK293 cells. shares compounds with MrgX1 antag. Fluo-4 calcium fluorescence (FDSS); stronger effect = higher value. fluorescence ratio F(max-min)/F0 at 10 µM. hit rate 8.7% among 4,000. AID 624115;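 active means calcium fluorescence ratio at least three times the spread of buffer wells, meaning a non-specific response in parental cells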
Hits are given with their value; - = inactive; . = not tested or not shown. Shown are actives, neighbours in structure and some others; about 3.5% of the full set was active somewhere.

SMILES	RGS4 pot	RGS4 inh	MrgX1 antag	MrgX1 allo act	MrgX1 ag	MrgX1 antag conf	HEK293 Ca flux	HEK293 Ca counter	HEK293 Ca cntr2
Cn1cc(C=C2C(=O)OC3(CCCCC3)OC2=O)c2ccccc21	-	-	-	-	-	.	.	.	.
O=C1OC(c2ccc(F)cc2)=C/C1=C\c1ccc(O)cc1	-	-	-	-	-	.	.	.	.
CCCCCCc1cc2cc(-c3nnc(-c4ccccc4OC)o3)c(=O)oc2cc1O	-	-	-	-	-	.	.	.	.
CCOCCCNC(=O)c1cn(C)c2ccc(S(=O)(=O)N3CCCC3)cc2c1=O	-	-	-	-	-	.	.	.	.
CCCn1c(N)c(NCCN2CCOCC2)c(=O)[nH]c1=O	-	-	-5.9	-	-	-	-	-	-
C=CCn1c(SCc2nc3cc(C(=O)OC)ccc3c(=O)[nH]2)nc2sc(CC)cc2c1=O	-	-	-4.8	-	-	-	-	-	-
CCn1c(SCC(=O)Nc2ccc(C(C)=O)cc2)nc2nc3c(cc2c1=O)CCCC3	-	-	-5.8	-	-	-	-	-	-
Cc1cccc(NC(=S)NC(C)CCc2ccccc2)c1 (stereo not given)	-	-	-7.8	-	-	-	-	-	-
COc1cccc(CNc2nc(SC)ncc2CO)c1	-	-	-4.77	-	-	80.3%	-	-	-
COc1cccc(-c2c(C(=O)N/N=C(\C)c3cccnc3)nnn2-c2nonc2N)c1	-	-	-	-	-	.	.	.	.
Cc1ccc(S(=O)(=O)N(C)c2ccc3c(ncn3C)c2[N+](=O)[O-])cc1	-	-	-	-	-	.	.	.	.
COc1ccccc1C(=O)Nc1ccc2c(c1)nc(CN1CCCCC1)n2C	-	-	-	-	-	.	.	.	.
N#Cc1nc(Cc2ccccc2)oc1NCCN1CCOCC1	-	-	-7.5	-	-	-	-	-	-
COc1ccc(OC)c(N2C(=O)CC(Cc3ccc(Cl)cc3)C2=O)c1 (stereo not given)	-	-	-4.5	-	-	-	-	-	-
Cc1cccc(N=Cc2[nH]c3ccc(Br)c(Cl)c3c2O)c1	.	.	-5.9	-	-	-	0.18	-	-
O=C(Nc1nsc(-c2ccccc2)n1)c1cccs1	-	-	-10	-	-	-	-	-	-
COc1ccc(CN2C3CCCC2CC(NC(=O)Nc2cccc(C)c2)C3)cc1 (stereo not given)	-	-	-7.9	-	-	72%	-	-	-
O=C(NNS(=O)(=O)c1ccc(F)cc1)c1cccc(O)c1	-	-	-	-	-	.	.	.	.
Cc1cc2oc(=O)cc(CN3CCN(Cc4ccc5c(c4)OCO5)CC3)c2cc1C	-	-	-	-	-	.	.	.	.
Cc1cc(C)c2c(CC(=O)Nc3nccs3)coc2c1	-	-	-	-	-	.	.	.	.
COc1ccc(C(=O)NCCS(=O)(=O)N2CCc3ccccc3C2)cc1OC	-	-	-	-	-	.	.	.	.
CCCCN1CC[C@H]2C=CC[C@@H](C(=O)NCCc3ccccc3)[C@H]2C1=O	-	-	-6.1	-	-	-	-	-	-
CCOc1ccc(NC(=O)CCN2CCN(S(=O)(=O)c3ccc(F)cc3)CC2)cc1	-	-	-	-	-	.	.	.	.
COC(=O)c1ccc(CSc2nc(C)nc3sc(C)c(C)c23)o1	-	-	-7.4	-	-	-	-	-	-
CCOC(=O)C1CCCN(S(=O)(=O)c2ccc3c(c2)N(C(C)=O)CCO3)C1 (stereo not given)	-	-	-	-	-	.	.	.	.
COC(=O)c1ccc(C2C(C(=O)c3cc4ccccc4o3)=C(O)C(=O)N2c2cc(C)on2)cc1 (stereo not given)	-	-	-5.2	-	-	82%	-	-	-
Cc1ccccc1-c1nnnn1C1CCS(=O)(=O)C1 (stereo not given)	-	-	-6.4	-	-	-	-	-	-
Cc1cc(N2C(=O)C(O)=C(C(=O)c3cc4ccccc4o3)C2c2ccc(OC(C)C)cc2)no1 (stereo not given)	-	-	-	-	-	.	.	.	.
